Test results reported in ChEMBL document CHEMBL5346864, “Identification of L. infantum trypanothione synthetase inhibitors with leishmanicidal activity from a (non-biased) in-house chemical library” (Eur J Med Chem, 2022).
The source made the active and inactive calls. The calls are words filed in the database; no cut-off is given here.

Tests used:
[1] = (§1) Inhibition of N-terminal His6-tagged recombinant Leishmania infantum promastigotes (MCAN/ES/89/IPZ229/1/89) TryS expressed in Escherichia coli BL21(DE3) Rossetta using saturating concentrations of ATP and GSH and Km concentration of GspdSH as substrate measured after 30 mins by BIOMOL Green reagent based assay
[2] = Inhibition of N-terminal His6-tagged recombinant Leishmania infantum promastigotes (MCAN/ES/89/IPZ229/1/89) TryS expressed in Escherichia coli BL21(DE3) Rossetta using saturating concentrations of ATP, GSH and Spd as substrate measured after 30 mins by BIOMOL Green reagent based assay
In short: (§2)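 Recombinant His-LiTryS at 25 nM final, 100 mM HEPES pH 8, 0.5 mM EDTA, 10 mM MgCl2, 100 µM DTT, 2% DMSO, 37 °C, 30 min. Saturating substrates: 150 µM ATP, 100 µM GSH, 2 mM Spd or 500 µM GspdSH. […] Phosphate via BIOMOL Green, A650; 6-point curves, triplicate, three experiments.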

[3] = as §1, with “GSH” for “ATP”, “Spd” for “GSH”, “ATP” for “GspdSH”
[4] = Selectivity index, ratio of CC50 for cytotoxicity against human HepG2 cells to EC50 for Anti-Leishmanial activity against GFP-expressing Leishmania infantum axenic amastigotes infected in human THP-1 cells; assay type: toxicity, cell-based; conditions: read-out: Ratio CC50/EC50
[5] = Inhibition of N-terminal His6-tagged recombinant Leishmania infantum promastigotes (MCAN/ES/89/IPZ229/1/89) TryS expressed in Escherichia coli BL21(DE3) Rossetta using saturating concentrations of ATP, GSH and GspdSH as substrate measured after 30 mins by BIOMOL Green reagent based assay; in short: as §2
[6] = system: Leishmania infantum; test: Induction of mitochondrial inner membrane depolarization in Leishmania infantum axenic amastigotes at 5 uM incubated for 2 hrs by TMRM-derived flow cytometry
[7] = system: Leishmania infantum; test: Anti-leishmanial activity against GFP-expressing Leishmania infantum axenic amastigotes infected in human THP-1 cells assessed as reduction in live intracellular GFP+ amastigotes measured after 72 hrs by fluorescence based analysis; assay type: functional, organism-based; conditions: THP-1, 72 h
In short: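 THP-1 monocytes differentiated 24 h with 100 ng/mL PMA, infected 24 h with GFP-expressing L. infantum axenic amastigotes (5 × 10^6/mL), non-internalized parasites removed by washes and a 24 h horse-serum challenge. Treatment for 72 h at 37 °C in RPMI with 10% horse serum. SDS lysis; live (propidium iodide-negative) GFP+ amastigotes counted by flow cytometry, normalized to vehicle, EC50 by two-parameter fit; three independent experiments.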

[8] = system: Leishmania infantum; test: Induction of plasma membrane depolarization in Leishmania infantum axenic amastigotes at 1 uM incubated for 2 hrs by DiBAC4(3)-derived flow cytometry
[9] = system: Leishmania infantum; test: Increase in the intracellular superoxide radical concentration in Leishmania infantum axenic amastigotes at 1 uM incubated for 2 hrs by DHE-derived flow cytometry; assay type: functional, cell-based
[10] = system: Leishmania infantum; test: Leishmanicidal activity against Leishmania infantum axenic amastigotes (MCAN/ES/89/IPZ229/1/89) assessed as inhibition of parasite proliferation measured after 24 hrs by resazurin dye based fluorescence analysis; assay type: functional, organism-based; conditions: MCAN/ES/89/IPZ229/1/89, 24 h
In short: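 L. infantum MCAN/ES/89/IPZ229/1/89 axenic amastigotes (M199-based medium, pH 5.4, 37 °C) from log cultures seeded at 10^6/mL and treated 24 h at 37 °C. Resazurin added for a further 24 h; fluorescence read at ex 560/em 590 nm, normalized to vehicle, EC50 from two-parameter fit; triplicate in three independent experiments.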

[11] = as §1, with “Spd” for “GSH”, “GSH” for “GspdSH”
[12] = Cytotoxicity against human HepG2 cells assessed as reduction in cell proliferation measured after 72 hrs by crystal violet staining based analysis; assay type: toxicity
[13] = as §1, with “Spd” for “GspdSH”
[14] = Inhibition of N-terminal His6-tagged recombinant Leishmania infantum promastigotes (MCAN/ES/89/IPZ229/1/89) TryS expressed in Escherichia coli BL21(DE3) Rossetta by BIOMOL Green reagent based assay; in short: as §2
[15] = (§3) Competitive inhibition of N-terminal His6-tagged recombinant Leishmania infantum promastigotes (MCAN/ES/89/IPZ229/1/89) TryS expressed in Escherichia coli BL21(DE3) Rossetta with fixed concentration of ATP and GSH and varying concentrations of GspdSH as substrate measured after 30 mins by Lineweaver-Burk double-reciprocal plot analysis
In short: (§4)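 Recombinant His-tagged LiTryS (62.5 nM added to start) in 100 mM HEPES pH 8, 50 µL, 37 °C, 30 min; phosphate read with BIOMOL Green at 650 nm. Four inhibitor concentrations crossed with four varied substrate levels, no enzyme preincubation. […] Lineweaver-Burk analysis, three experiments.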

[16] = as §3, with “Mixed” for “Competitive”; in short: as §4
[17] = as §3, with “Spd” for “ATP”, “ATP” for “GspdSH”; in short: as §4

| SMILES | IC50 [1] [µM] | IC50 [2] [µM] | IC50 [3] [µM] | IC50 [5] [µM] | Activity [6] | EC50 [7] [µM] | Activity [8] | IC50 [11] [µM] | IC50 [13] [µM] | IC50 [14] [µM] | selectivity ratio [4] | Activity [9] | EC50 [10] [µM] | CC50 at 72 h [12] [µM] | Ki [15] [µM] | Ki [16] [µM] | Ki [17] [µM] |
| --- | --- | --- | --- | --- | --- | --- | --- | --- | --- | --- | --- | --- | --- | --- | --- | --- | --- |
| CCCCCCCCCCCCCCCCOP(=O)([O-])OCC[N+](C)(C)C [MILTEFOSINE] | – | – | – | – | Active | 0.7 | Active | – | – | 45.6 | > 107 | Active | 0.5 | > 75 | – | – | – |
| CCCCCCCCCCCCCCCOc1cc(C[N+](C)(C)C2CCCC2)ccc1OCCCCCCCCCCCCCC | 6 | 9.8 | 8.9 | 7.5 | – | – | – | 8.7 | 8.4 | – | – | – | > 75 | – | – | – | – |
| NCCCCc1cn(-c2ccc(-c3nc(-c4ccc(Oc5ccccc5)cc4)c(-c4ccccc4)s3)c(OCCN3CCNC3=O)c2)nn1 | 10.7 | 14.8 | 8.7 | 16.2 | – | 13.5 | – | 14.2 | 10.9 | – | 1.2 | – | 21.5 | 15.9 | 3.9 | – | 5.4 |

Continued, in another order:

| IC50 [1] [µM] | IC50 [2] [µM] | IC50 [3] [µM] | IC50 [5] [µM] | Activity [6] | EC50 [7] [µM] | Activity [8] | IC50 [11] [µM] | IC50 [13] [µM] | IC50 [14] [µM] | SMILES | selectivity ratio [4] | Activity [9] | EC50 [10] [µM] | CC50 at 72 h [12] [µM] | Ki [15] [µM] | Ki [16] [µM] | Ki [17] [µM] |
| --- | --- | --- | --- | --- | --- | --- | --- | --- | --- | --- | --- | --- | --- | --- | --- | --- | --- |
| 3.8 | 7.9 | 7.3 | 7.1 | Active | 0.6 | Active | 7.8 | 5.5 | – | CCCCCCCCCCCCCCOc1ccc(C[N+](C)(C)C2CCCC2)cc1OC | 35.5 | Active | 0.4 | 21.3 | – | – | – |
| 4.9 | 14.8 | 13.4 | 7.2 | – | 17.9 | – | 14.6 | 9.9 | – | CCCCCCCCCCCC(=O)NC(COC(=O)c1ccc(OCCN)c(OCCN)c1)COC(=O)c1cc(OCCN)c(OCCN)c(OCCN)c1 (stereo unspecified) | > 4.2 | – | 7.3 | > 75 | 2.6 | – | – |
| 5.1 | 5.4 | 7.1 | 5.9 | – | – | – | 6.7 | 4.7 | – | O=C(O[C@@H]1OC[C@@H](OC(=O)c2ccc(O)c(O)c2O)[C@@H](OC(=O)c2ccc(O)c(O)c2O)[C@H]1OC(=O)c1ccc(O)c(O)c1O)c1ccc(O)c(O)c1O | – | – | 47.6 | – | – | – | – |
| 2 | 4.4 | 5.4 | 2.2 | – | – | – | 5.4 | 5.6 | – | O=C(OC[C@H]1O[C@H](O[C@H]2O[C@H](COC(=O)c3cc(O)c(O)c(O)c3)[C@@H](OC(=O)c3cc(O)c(O)c(O)c3)[C@H](OC(=O)c3cc(O)c(O)c(O)c3)[C@H]2OC(=O)c2cc(O)c(O)c(O)c2)[C@H](OC(=O)c2cc(O)c(O)c(O)c2)[C@@H](OC(=O)c2cc(O)c(O)c(O)c2)[C@@H]1OC(=O)c1cc(O)c(O)c(O)c1)c1cc(O)c(O)c(O)c1 | – | – | 43.7 | – | – | 0.8 | – |
